Assay results as given in PMC6404779 (Nature medicine, 2018).

Legend:
[1] = tested on: first site of RAF dimers; settings: cited from earlier work
[2] = tested on: second site of RAF dimers; settings: read-out: IC50 of binding to the second site of RAF dimers; cited from earlier work
[3] = tested on: BRAF V600E monomer; settings: cited from earlier work
[4] = tested on: A375 cells with overexpression of BRAF V600E; assay: A375 xenograft with doxycycline-induced BRAF V600E overexpression; type: in vivo, nude mice; settings: vemurafenib 75mg/kg BID, PLX8394 50mg/kg BID
Summary of the method: (§1)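 A375 cells carrying a retroviral tet-regulated BRAF V600E or NRAS Q61K construct (kept in 50 ug/ml hygromycin and 0.2 ug/ml puromycin). 5 million cells were injected s.c. into nude mice fed doxycycline food. At 100 mm3, mice stayed on doxycycline food and received vehicle, reference RAF inhibitor 75 mg/kg BID or test compound 50 mg/kg BID. Tumour size was tracked (n=5; mean±s.d.; two-tailed unpaired t-test).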

[5] = tested on: RAF-null MEFs expressing CRAF; assay: ERK signaling in RAF-null MEFs expressing one RAF isoform; type: cell-based, Mouse; settings: 1hr
Summary of the method: (§2)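 RAF-less MEFs came from Araflox/lox;Braflox/lox;Craflox/lox;RERT ert/ert MEFs. Doxycycline-inducible wild-type ARAF, BRAF or CRAF was transduced retrovirally without 4-OHT and selected with puromycin/hygromycin. Cells were then infected with Adeno-Cre (MOI 100) and cultured in 1 uM 4-OHT plus 50 ng/ml doxycycline. GFP-positive cells were sorted after 2 weeks. Loss of endogenous RAF and induced expression were confirmed by genomic PCR and Western blot.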

[6] = tested on: RAF-null MEFs expressing BRAF; assay: as above; type: cell-based, Mouse; settings: 1hr
Summary of the method: as §2

[7] = tested on: RAF-null MEFs expressing ARAF; assay: as above; type: cell-based, Mouse; settings: 1hr
Summary of the method: as §2

[8] = tested on: BRAF K601E CRC PDX tumors; assay: Colorectal cancer PDX model; type: in vivo, NSG mice; settings: vemurafenib 75mg/kg BID, PLX8394 50mg/kg BID
[9] = tested on: A375 cells with NRAS Q61K expression; assay: A375 xenograft with doxycycline-induced NRAS Q61K; type: in vivo, nude mice; settings: vemurafenib 75mg/kg BID, PLX8394 50mg/kg BID
Summary of the method: as §1

[10] = tested on: BRAF G466V PDX tumors; assay: Colorectal cancer PDX model; type: in vivo, NSG mice; settings: Cetuximab 50 mg/kg IP twice weekly, vemurafenib 75 mg/kg BID, PLX8394 50 mg/kg BID

| SMILES | time the drug remains bound to the other site after washout ([1]; cells pretreated 1 hour, washed out) | IC50 ([1]; read-out: IC50 of binding to first site of RAF dimers) [nM] | IC50 [2] [nM] | off-rate from BRAF V600E monomers [3] [h] | IC50 ([3]; read-out: IC50 of binding to the BRAF V600E monomer) [nM] | response of ERK signaling and tumor growth, BRAF V600E amplified [4] | effect on ERK signaling, cells expressing only CRAF [5] | effect on ERK signaling, cells expressing only BRAF [6] | effect on ERK signaling, cells expressing only ARAF [7] | tumor growth response, single RAF inhibitor [8] | response of ERK signaling and tumor growth, mutant NRAS [9] | response of ERK signaling and tumor growth [10] |
| --- | --- | --- | --- | --- | --- | --- | --- | --- | --- | --- | --- | --- |
| COC(=O)N[C@@H](C)CNc1nccc(-c2cn(C(C)C)nc2-c2cc(Cl)cc(NS(C)(=O)=O)c2F)n1 [encorafenib] | up to 24 hours | 14 | 287 | > 24 | 14 | – | – | – | – | – | – | – |
| CCCS(=O)(=O)Nc1ccc(F)c(C(=O)c2c[nH]c3ncc(-c4ccc(Cl)cc4)cc23)c1F [vemurafenib, reference compound] | – | – | – | – | – | resistance | activated ERK signaling | activated ERK signaling | activated ERK signaling | insensitive | resistance | insensitive |
